Measured values: ChEMBL document CHEMBL1126742, “Syntheses of 5'-substituted analogues of carbocyclic 3-deazaadenosine as potential antivirals” (J Med Chem, 1993)
Converted amounts (≈) assume the structure as drawn.

Columns and labels:
Vero [1] = assay: Minimum toxic concentration against vaccinia virus (vero cell line); assay type: functional, Chlorocebus sabaeus
How it was run: (§1)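 Host-cell toxicity was measured alongside the antiviral test. MTC is the lowest concentration of test compound giving a 50% reduction in percent survival of viable host cells.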

Vero [2] = assay: Inhibitory concentration (reduction in cytopathic effect) against vaccinia virus (vero cell line); assay type: functional, cell-based; settings: Chlorocebus sabaeus
How it was run: (§2)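 Antiviral activity was scored as inhibition of virus cytopathic effect (CPE) in the named host cells. IC50 is the drug concentration giving a 50% reduction in virus CPE.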

Vero [3] = assay: Virus rating against vaccinia virus (vero cell line); assay type: functional, Chlorocebus sabaeus
How it was run: (§3)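 The virus rating is computed from CPE-inhibition data by the Huffman and Sidwell method. VR > 1 means definite to moderate activity; VR < 0.5 means no significant activity.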

L929 [4] = assay: Inhibitory concentration (reduction in cytopathic effect) against vesicular stomatitis virus (L-929 cell line); assay type: functional, cell-based; settings: Mus musculus; how it was run: as §2
L929 [5] = assay: Minimum toxic concentration against vaccinia virus (L-929 cell line); assay type: functional, Mus musculus; how it was run: as §1
L929 [6] = assay: Virus rating against vaccinia virus (L-929 cell line); assay type: functional, Mus musculus; how it was run: as §3
L929 [7] = assay: Minimum toxic concentration against vesicular stomatitis virus (L-929 cell line); assay type: functional, Mus musculus; how it was run: as §1
LLC-MK2 [8] = assay: Minimum toxic concentration against yellow fever virus (MK2 cell line); assay type: functional, Cercopithecidae; how it was run: as §1
L929 [9] = assay: Virus rating against vesicular stomatitis virus (L-929 cell line); assay type: functional, Mus musculus; how it was run: as §3
LLC-MK2 [10] = assay: Virus rating against yellow fever virus (MK2 cell line); Evaluated by plaque reduction assay; assay type: functional, cell-based; settings: Cercopithecidae
LLC-MK2 [11] = assay: Inhibitory concentration (reduction in cytopathic effect) against yellow fever virus (MK2 cell line); assay type: functional, cell-based, Cercopithecidae; settings: Macaca mulatta; how it was run: as §2
L929 [12] = assay: Inhibitory concentration (reduction in cytopathic effect) against vaccinia virus (L-929 cell line); assay type: functional, cell-based; settings: Mus musculus; how it was run: as §2
Vero [13] = assay: Virus rating against vaccinia virus ( vero cell line); assay type: functional, Chlorocebus sabaeus; how it was run: as §3
[14] = system: Vesicular stomatitis virus; assay: Minimum inhibitory concentration against vesicular stomatitis virus; assay type: functional
Vaccinia virus = assay: Minimum inhibitory concentration against vaccinia virus; assay type: functional; settings: Orthopoxvirus vaccinia

| Structure (SMILES) | MTC50 (Vero [1]) [µg/mL] | IC50 (Vero [2]) [µg/mL] | VR (Vero [3]) | IC50 (L929 [4]) [µg/mL] | MTC50 (L929 [5]) [µg/mL] | VR (L929 [6]) | MTC50 (L929 [7]) [µg/mL] | MTC50 (LLC-MK2 [8]) [µg/mL] | VR (L929 [9]) | VR (LLC-MK2 [10]) | IC50 (LLC-MK2 [11]) [µg/mL] | IC50 (L929 [12]) [µg/mL] | VR (Vero [13]) | MIC [14] [µg/mL] | MIC (Vaccinia virus) [µg/mL] |
| --- | --- | --- | --- | --- | --- | --- | --- | --- | --- | --- | --- | --- | --- | --- | --- |
| NC[C@H]1C[C@@H](n2cnc3c(N)nccc32)C(O)[C@H]1O (stereo partly drawn) | 320 | 18 (≈ 68.4 µM) | 1 |  |  |  |  |  |  |  |  |  |  |  |  |
| OC[C@H]1C[C@@H](n2cnc3cnccc32)C(O)[C@H]1O (stereo partly drawn) |  |  |  | 49 (≈ 197 µM) | 249 | 1 | 79 | 100 | 0.7 | Evaluated by plaque reduction assay | 70 (≈ 281 µM) | 7 (≈ 28.1 µM) |  |  |  |
| NC(=O)[C@H]1C[C@@H](n2cnc3c(N)nccc32)C(O)[C@H]1O (stereo partly drawn) | 320 | 32 (≈ 115 µM) |  |  |  |  |  |  |  |  |  |  | 0.7 |  |  |
| Nc1nccc2c1ncn2[C@@H]1C[C@H](CO)[C@H](O)C1O (stereo partly drawn) |  |  |  |  |  |  |  |  |  |  |  |  |  | 20 (≈ 75.7 µM) | 20 (≈ 75.7 µM) |
| Nc1nccc2c1ncn2[C@@H]1C[C@H](CCl)[C@H](O)C1O (stereo partly drawn) |  |  |  | 88 (≈ 311 µM) | 90 | 0.6 | 283 |  | 0.4 |  |  | 32 (≈ 113 µM) |  |  |  |
| Nc1nccc2c1ncn2[C@@H]1C[C@H](CBr)[C@H](O)C1O (stereo partly drawn) | 320 | 87 (≈ 266 µM) | 0.6 | 147 (≈ 449 µM) |  |  | 320 |  | 0.3 |  |  |  |  |  |  |
| C[C@H]1C[C@@H](n2cnc3c(N)nccc32)C(O)[C@H]1O (stereo partly drawn) | 100 | 3.1 (≈ 12.5 µM) | 1.4 | 100 (≈ 403 µM) |  |  | 100 | 104 | 1 | Evaluated by plaque reduction assay | 23 (≈ 92.6 µM) |  |  |  |  |
